The text below walks through data of ChEMBL document CHEMBL2440028, “Identification of 1-[4-Benzyloxyphenyl)-but-3-enyl]-1H-azoles as New Class of Antitubercular and Antimicrobial Agents” (ACS Med Chem Lett, 2013).

Series [1] concerns Mycobacterium tuberculosis. Kind of series: Antitubercular activity against Mycobacterium tuberculosis H37Rv assessed as growth inhibition after […] by agar microdilution method. Format: functional.
Series [2] in a line: Mean residence time in Sprague-Dawley rat at 10 mg/kg, po. In kind it is ADME, organism-based. The arrangement: dose 10 mg/kg, route oral. The settings on record: in vivo. In outline:
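Male Sprague-Dawley rats were given a single oral dose of 10 mg/kg. Serum concentration-time profiles were followed, and pharmacokinetic parameters, including mean residence time and clearance, were derived from them.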

The subject of series [3] is Trichophyton mentagrophytes. Kind of series: Antifungal activity against Trichophyton mentagrophytes isolated from patient assessed as growth inhibition after 72 to 96 hrs by microbroth dilution method. Format: functional. In outline:
(§1)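 Broth microdilution susceptibility testing following NCCLS guidelines (reference standard M27-A for yeasts), run against a panel of bacterial and fungal strains.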

The subject of the next series is Sporothrix schenckii. Description: Antifungal activity against Sporothrix schenckii isolated from patient assessed as growth inhibition after 72 to 96 hrs by microbroth dilution method. In kind it is functional. In a few lines:
as §1

For the next series, the system named is Cryptococcus neoformans. Kind of series: Antifungal activity against Cryptococcus neoformans CDRI isolate assessed as growth inhibition after 24 to 48 hrs by microbroth dilution method. In kind it is functional. In a few lines:
as §1

The test system of the next series is Candida albicans. Description: Antifungal activity against Candida albicans isolated from patient assessed as growth inhibition after 24 to 48 hrs by microbroth dilution method. Format: functional. In outline: as §1
The subject of another series is Candida parapsilosis. Description: Antifungal activity against Candida parapsilosis ATCC 22019 assessed as growth inhibition after 24 to 48 hrs by microbroth dilution method. Format: functional. Particulars: Lodderomyces parapsilosis. In a few lines: as §1
For a further series, the system named is Aspergillus fumigatus. Description: Antifungal activity against Aspergillus fumigatus isolated from patient assessed as growth inhibition after 72 to 96 hrs by microbroth dilution method. Format: functional. In a few lines: as §1
A further series concerns Escherichia coli. Kind of series: Antibacterial activity against Escherichia coli ATCC 9637 assessed as growth inhibition after 24 hrs by microbroth dilution method. In kind it is functional. The settings on record: W. In a few lines:
as §1

The next series relates to Staphylococcus aureus. Description: Antibacterial activity against Staphylococcus aureus ATCC 25923 assessed as growth inhibition after 24 hrs by microbroth dilution method. In kind it is functional. Particulars: ATCC 25923, 24 h. In outline:
as §1

In another series the test system is Pseudomonas aeruginosa. Kind of series: Antibacterial activity against Pseudomonas aeruginosa ATCC BAA427 assessed as growth inhibition after 24 hrs by microbroth dilution method. In kind it is functional. Particulars: ATCC BAA427, 24 h. In outline: as §1
The test system of a further series is Klebsiella pneumoniae. Kind of series: Antibacterial activity against Klebsiella pneumoniae ATCC 27736 assessed as growth inhibition after 24 hrs by microbroth dilution method. Format: functional. The settings on record: ATCC 27736, 24 h. In outline:
as §1

Series [4] is described as follows: Cytotoxicity against African green monkey Vero cells after 24 hrs by MTS assay. In kind it is cell-based. The settings on record: chlorocebus sabaeus.
Series [5] is described as follows: Selectivity index, ratio of CC50 for African green monkey Vero cells to MIC for Mycobacterium tuberculosis H37Rv. In kind it is functional.

Molecules are shown by their SMILES. Values after ≈ are worked out from the molar mass of the structure shown.

In the case of `Cc1cnn(C(c2ccc(OCc3ccc(Br)cc3)cc2)C2CC2)c1` (stereo not given), the MIC in [1] is more than 50 µg/mL.

Regarding `Brc1ccc(COc2ccc(C(C3CC3)n3cncn3)cc2)cc1` (stereo not given), in [1], the minimum inhibitory concentration (MIC) stood at 25 µg/mL (≈ 65.1 µM).

With `Brc1ccc(COc2ccc(/C=C/CCn3cncn3)cc2)cc1`, the MIC in series [1] stood at 4.78 µg/mL (≈ 12.4 µM).

With `c1ccc(COc2ccc(C(C3CC3)n3cnc4ccccc43)cc2)cc1` (stereo not given), the MIC in series [1] is 12.5 µg/mL (≈ 35.3 µM).

For the compound `Cc1cnn(CC/C=C/c2ccc(OCc3ccc(Br)cc3)cc2)c1`, the MRT in series [2] came out at 7.17 h.

Consider `Clc1ccccc1C(c1ccccc1)(c1ccccc1)n1ccnc1` [CLOTRIMAZOLE], for which the MIC is 2 µg/mL (≈ 5.8 µM) in [3]; 4 µg/mL (≈ 11.6 µM) in the series with Sporothrix schenckii; 0.25 µg/mL (≈ 0.725 µM) in the series on Cryptococcus neoformans; 0.25 µg/mL (≈ 0.725 µM) in the series on Candida albicans; 1 µg/mL (≈ 2.9 µM) in the series on Candida parapsilosis; 8 µg/mL (≈ 23.2 µM) in the series with Aspergillus fumigatus.

On to `CC[C@@H](CO)NCCN[C@@H](CC)CO` [ETHAMBUTOL], for which the MIC in series [1] came to 2 µg/mL (≈ 9.79 µM).

`C(=C\c1ccc(OCc2ccccc2)cc1)/CCSc1nc2ccccc2[nH]1`: in series [1], the MIC is more than 25 µg/mL.

Regarding `O=[N+]([O-])c1cnc(NC(c2ccc(OCc3ccccc3)cc2)C2CC2)s1` (stereo not given), the MIC in series [1] is more than 25 µg/mL.

For the compound `c1cc(OCCN2CCCCC2)ccc1COc1ccc(C(Nn2cnnc2)C2CC2)cc1` (stereo not given), the MIC in series [1] is 50 µg/mL (≈ 112 µM).

Turning to `c1ccc2sc(SC(c3ccc(OCc4ccc(OCCN5CCCCC5)cc4)cc3)C3CC3)nc2c1` (stereo not given), the MIC in the series with Escherichia coli is more than 50 µg/mL; in series [3] it was 6.25 µg/mL (≈ 11.8 µM); in the series on Sporothrix schenckii, 12.5 µg/mL (≈ 23.6 µM); with Cryptococcus neoformans, 50 µg/mL (≈ 94.2 µM); in the series with Staphylococcus aureus it was 12.5 µg/mL (≈ 23.6 µM); in the series on Candida albicans, 6.25 µg/mL (≈ 11.8 µM). In addition, the MIC in the series on Pseudomonas aeruginosa was more than 50 µg/mL; with Candida parapsilosis, more than 50 µg/mL; with Klebsiella pneumoniae, more than 50 µg/mL; with Aspergillus fumigatus, 25 µg/mL (≈ 47.1 µM); in series [1], 3.12 µg/mL (≈ 5.88 µM). Besides, the CC50 at 24 h in series [4] was 100 µg/mL (≈ 188 µM). Besides, the “Selectivity Index” value in series [5] turned out to be 32.2.

For the compound `COc1ccc(COc2ccc(/C=C/CCSc3nc4ccccc4[nH]3)cc2)cc1`, the MIC in series [1] was more than 12.5 µg/mL.

As to `c1ccc(COc2ccc(C(C3CC3)n3cncn3)cc2)cc1` (stereo not given), the MIC in [1] was more than 12.5 µg/mL.

Take `OC(Cn1cncn1)(Cn1cncn1)c1ccc(F)cc1F` [FLUCONAZOLE]: the MIC was 16 µg/mL (≈ 52.2 µM) in series [3]; 4 µg/mL (≈ 13.1 µM) with Sporothrix schenckii; 2 µg/mL (≈ 6.53 µM) with Cryptococcus neoformans; 1 µg/mL (≈ 3.27 µM) in the series on Candida albicans; 0.5 µg/mL (≈ 1.63 µM) with Candida parapsilosis; more than 32 µg/mL in the series on Aspergillus fumigatus. Moreover, in series [1], the MIC amounted to 2.83 µg/mL (≈ 9.22 µM).

For the compound `c1ccc2oc(NC(c3ccc(OCc4ccc(OCCN5CCCCC5)cc4)cc3)C3CC3)nc2c1` (stereo not given), the MIC was more than 50 µg/mL in the series on Escherichia coli; 12.5 µg/mL (≈ 25.1 µM) in [3]; 25 µg/mL (≈ 50.2 µM) in the series on Sporothrix schenckii; 50 µg/mL (≈ 100 µM) in the series on Cryptococcus neoformans; 25 µg/mL (≈ 50.2 µM) with Staphylococcus aureus; 12.5 µg/mL (≈ 25.1 µM) in the series on Candida albicans. In addition, the MIC in the series on Pseudomonas aeruginosa is more than 50 µg/mL; in the series with Candida parapsilosis it was 50 µg/mL (≈ 100 µM); with Klebsiella pneumoniae it was more than 50 µg/mL; in the series on Aspergillus fumigatus, more than 50 µg/mL; in [1], 6.25 µg/mL (≈ 12.6 µM). In [4], this compound displayed a CC50 at 24 h of 11.7 µg/mL (≈ 23.5 µM). Further, the “Selectivity Index” value in [5] is recorded as 1.87.

Take `Clc1ccc(COc2ccc(C(C3CC3)n3cncn3)cc2)cc1` (stereo not given): in series [1], the MIC was found to be 12.5 µg/mL (≈ 36.8 µM).

`CC1(C)S[C@@H]2[C@H](NC(=O)[C@H](N)c3ccccc3)C(=O)N2[C@H]1C(=O)O` [AMPICILLIN]: the MIC in the series with Escherichia coli is 3.12 µg/mL (≈ 8.93 µM); in the series on Staphylococcus aureus, 0.04 µg/mL (≈ 0.114 µM); in the series on Pseudomonas aeruginosa it was more than 50 µg/mL; in the series on Klebsiella pneumoniae it was 50 µg/mL (≈ 143 µM).

As for `O=[N+]([O-])c1cn(C(c2ccc(OCc3ccc(F)cc3)cc2)C2CC2)cn1` (stereo not given), the MIC in series [1] was found to be 12.5 µg/mL (≈ 34 µM).

Consider `NNC(=O)c1ccncc1` [ISONIAZID], for which the MIC in [1] came out at 0.025 µg/mL (≈ 0.182 µM).

As for `C(=C\c1ccc(OCc2ccccc2)cc1)/CCn1cnc2ccccc21`, the MRT in series [2] was determined as 3.22 h.

For `Clc1ccc(COc2ccc(/C=C/CCn3nnc4ccccc43)cc2)cc1`, the MIC in series [1] is more than 12.5 µg/mL.

`CCCCSc1nc2ccccc2n1CC/C=C/c1ccc(OCc2ccccc2)cc1`: the MIC in [1] was more than 12.5 µg/mL.

For `ClCC/C=C/c1ccc(OCc2ccc(OCCN3CCCCC3)cc2)cc1`, the MIC in series [1] amounted to 4.46 µg/mL (≈ 11.2 µM).

For `Cc1cnn(C(c2ccc(OCc3ccccc3Cl)cc2)C2CC2)c1` (stereo not given), in series [1], the MIC is 12.5 µg/mL (≈ 35.4 µM).

In series [2], `c1ccc(COc2ccc(C(Nc3nc4ccccc4s3)C3CC3)cc2)cc1` (stereo not given) showed an MRT of 7.9 h.

Take `C(=C\c1ccc(OCc2ccccc2)cc1)/CCn1cncn1`: the MIC in series [1] is more than 25 µg/mL.

The compound `OC(c1ccc(OCc2ccc(OCCN3CCCCC3)cc2)cc1)C1CC1` (stereo not given) showed a CC50 at 24 h in series [4] of more than 50 µg/mL. For the same compound, the MIC in [1] is 3.12 µg/mL (≈ 8.18 µM). Also, the “Selectivity Index” value in series [5] is on record as more than 10.

For `C(=C\c1ccc(OCc2ccccc2)cc1)/CCSc1nc2ccccc2s1`, the MRT in series [2] turned out to be 6.02 h.

With `COc1ccc(COc2ccc(C(C3CC3)n3cnc4ccccc43)cc2)cc1` (stereo not given), the MIC in [1] is more than 12.5 µg/mL.

For the compound `c1ccc2[nH]c(SC(c3ccc(OCc4ccc(OCCN5CCCCC5)cc4)cc3)C3CC3)nc2c1` (stereo not given), the MIC in [1] was more than 50 µg/mL.

`c1ccc2sc(NC(c3ccc(OCc4ccc(OCCN5CCCCC5)cc4)cc3)C3CC3)nc2c1` (stereo not given): the MIC in series [1] is 12.5 µg/mL (≈ 24.3 µM).

In the case of `c1ccc(COc2ccc(C(C3CC3)n3ccnc3)cc2)cc1` (stereo not given), in series [1], the MIC stood at 12.5 µg/mL (≈ 41.1 µM).

Take `O=[N+]([O-])c1cn(CC/C=C/c2ccc(OCc3ccc(F)cc3)cc2)cn1`: in series [1], the MIC worked out at 50 µg/mL (≈ 136 µM).

`Fc1ccc2nc(NC(c3ccc(OCc4ccc(OCCN5CCCCC5)cc4)cc3)C3CC3)sc2c1` (stereo not given) returned a CC50 at 24 h in [4] of 4.93 µg/mL (≈ 9.27 µM). In addition, in series [1], the MIC came to 6.25 µg/mL (≈ 11.8 µM). In addition, in series [5], the “Selectivity Index” value came to 0.78.

Consider `c1ccc(COc2ccc(C(Nn3cnnc3)C3CC3)cc2)cc1` (stereo not given), for which the MIC in series [1] is more than 12.5 µg/mL.

On to `COc1ccc(COc2ccc(C(C3CC3)n3ccnc3)cc2)cc1` (stereo not given), for which the MIC was more than 50 µg/mL with Escherichia coli; 3.12 µg/mL (≈ 9.33 µM) in series [3]; 3.12 µg/mL (≈ 9.33 µM) in the series with Sporothrix schenckii; 50 µg/mL (≈ 150 µM) in the series on Cryptococcus neoformans; 25 µg/mL (≈ 74.8 µM) in the series with Staphylococcus aureus; 25 µg/mL (≈ 74.8 µM) in the series with Candida albicans. Moreover, the MIC in the series on Pseudomonas aeruginosa worked out at 50 µg/mL (≈ 150 µM); in the series with Candida parapsilosis, 50 µg/mL (≈ 150 µM); with Klebsiella pneumoniae, 25 µg/mL (≈ 74.8 µM); with Aspergillus fumigatus it was 6.25 µg/mL (≈ 18.7 µM); in series [1] it was 12.5 µg/mL (≈ 37.4 µM).

As to `Clc1ccc(COc2ccc(/C=C/CCn3cnc4ccccc43)cc2)cc1`, in series [1], the MIC is 6.25 µg/mL (≈ 16.1 µM).

On to `c1ccc2c(c1)ncn2C(c1ccc(OCc2ccc(OCCN3CCCCC3)cc2)cc1)C1CC1` (stereo not given), for which, in [1], the MIC was 12.5 µg/mL (≈ 26 µM).
